Screening data from PubChem BioAssay.
Compounds with a hit are over-represented: about 2.1% of the library has one in this group of screens.
CCR6 antag: CCR6 (human) receptor antagonism; 340,000 tested, 0.49% active; AID 493098; inhibition, % at 20 µM; P51684; CHO-K1 CCR6 PathHunter beta-arrestin, luminescence, CCL20-stimulated;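 active = compounds whose inhibition of the agonist-driven luminescence signal at 20 µM reaches about 50%, limit read from the data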;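 also: cells stimulated with CCL20 at 14 nM final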
EBI2 antag: EBI2 (human) antagonism; P32249; AID 651636; inhibition, % at 5 µM; EBI2 beta-arrestin recruitment, luminescence, 7a,25-OHC stimulated; 360,000 tested, 0.81% active; in the data active = inhibition above about 38%;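 also: enzyme fragment complementation signal reports receptor beta-arrestin coupling in cells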
Target sequence (P32249 whole entry, looked up, the tested form may be a part): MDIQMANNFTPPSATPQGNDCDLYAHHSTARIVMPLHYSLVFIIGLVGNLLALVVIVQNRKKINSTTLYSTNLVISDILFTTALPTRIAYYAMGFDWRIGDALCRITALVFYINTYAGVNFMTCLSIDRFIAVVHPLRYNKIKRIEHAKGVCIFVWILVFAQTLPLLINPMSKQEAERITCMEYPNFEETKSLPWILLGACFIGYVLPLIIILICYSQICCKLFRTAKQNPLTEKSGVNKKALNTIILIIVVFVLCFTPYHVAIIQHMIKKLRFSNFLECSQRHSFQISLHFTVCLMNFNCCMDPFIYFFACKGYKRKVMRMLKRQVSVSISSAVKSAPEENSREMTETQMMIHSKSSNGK
APJ antagonist: blocks the human apelin receptor APJ. P35414. CHO-K1 APJ beta-arrestin complementation, luminescence. inhibition, % at 20 µM. 330,000 tested, 0.32% active. AID 2521;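 active = inhibition above about 40% at 20 µM, limit read from the data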;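 also: cells challenged with 10 nM apelin-13 agonist together with compound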
CXCR6 inh: inhibitors of human CXCR6 receptor; inhibition, % at 20 µM; AID 602244; CHO-K1 PathHunter CXCR6 beta-arrestin, luminescence; O00574; 360,000 tested, 0.36% active; in the data active = inhibition above about 34%, passing the limit was not always enough;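 also: antagonist mode with CXCL16 agonist at 10 nM final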
Target sequence (O00574 whole entry, looked up): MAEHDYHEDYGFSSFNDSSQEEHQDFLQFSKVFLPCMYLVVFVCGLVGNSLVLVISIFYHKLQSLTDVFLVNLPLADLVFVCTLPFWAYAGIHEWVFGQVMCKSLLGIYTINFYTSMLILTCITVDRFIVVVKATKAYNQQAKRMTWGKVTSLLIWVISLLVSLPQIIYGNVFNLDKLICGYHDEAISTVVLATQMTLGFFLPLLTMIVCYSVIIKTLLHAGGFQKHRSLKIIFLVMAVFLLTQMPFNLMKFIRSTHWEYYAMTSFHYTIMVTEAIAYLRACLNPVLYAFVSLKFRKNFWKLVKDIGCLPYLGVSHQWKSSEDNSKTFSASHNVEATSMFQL
APJ agonist: APJ receptor agonism; activation, % at 20 µM; P35414; CHO-K1 APJ PathHunter beta-arrestin, luminescence; 0% DMSO wells, 100% apelin; 330,000 tested, 0.11% active; AID 2520;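 active = activation more than six SD over the plate average, tested at 20 µM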
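Test system – PathHunter CHO-K1 APJ (AGTRL-1) beta-arrestin reporter cells · Input – 1000 cells/well · Compound – single test compound dose, 20 µM final, 1% DMSO · Times – compound stimulation 90 min at 25 °C, detection 60 min · Technique – beta-gal luminescence · Read-out basis – APJ–arrestin association signal · Control set – negative DMSO alone, positive Apelin-13 at 10 nM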
m5-HT2A agonist: agonists of mouse serotonin 5-HT2A receptor (HTR2A); CHO-K1 mHTR2A beta-arrestin complementation, luminescence; percent of 30 µM serotonin response; activation, % at 7.6 µM; 360,000 tested, 0.66% active;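 active = activation above a run cutoff, the mean activation of all tested compounds plus 3 SD, cut at about 14% in these data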
OPRM1 ag: counter-screen for mouse HTR2A agonists: human mu opioid receptor agonists; shares compounds with m5-HT2A agonist; U2OS OPRM1 beta-arrestin PathHunter, luminescence; DMSO 0%, DAMGO 9.3 µM 100%; activation, % at 9.3 µM; 2,300 tested, 5.3% active; AID 624380;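 active = mean activation above the mean of DMSO-only wells plus 3 SD, cut at about 0.5% in these data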
HTR2A ag conf: confirmation of mouse HTR2A serotonin receptor agonists. shares compounds with m5-HT2A agonist. CHO-K1 PathHunter beta-arrestin recruitment, luminescence; DMSO 0%, 30 µM serotonin 100%. activation, % at 7.6 µM. 2,300 tested, 19% active. AID 624381;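 active = mean activation across triplicates above the hit threshold derived in the original primary screen, cut at about 15% in these data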
Each line names hits and unclear results; the compound was inactive in the other large screens (follow-up assays come after a bar, where shown).

CSc1ccc(CCNC(=O)CCc2nnc3ccc(N4CCOCC4)nn23)cc1	none
CSc1nc(C)cc(Oc2ccc(=O)n(C)n2)n1	none
COc1ccc(C2/C=C\CN(C(=O)C3CCCC3)CC(=O)N2Cc2ccc(F)cc2)cc1 (configuration not stated)	m5-HT2A agonist 24.0 | OPRM1 ag inactive | HTR2A ag conf 61.5
O=C(Nc1ccc(-c2n[nH]c(=S)o2)cc1)c1ccccc1Cl	m5-HT2A agonist 17 | OPRM1 ag inactive | HTR2A ag conf inactive
CCCCCc1ccc(-c2cn(Cc3ccc(C(=O)c4ccccc4)cc3)nn2)cc1	none
CCN1C(=O)[C@@H]2[C@@H]3CN(S(=O)(=O)c4ccc(C)cc4)[C@@H](c4ccccc4F)[C@@H]3C(=O)C[C@@H]2C1=O	m5-HT2A agonist 15.1 (no result: CCR6 antag, APJ antagonist, APJ agonist) | OPRM1 ag inactive | HTR2A ag conf inactive
O=C(CN(Cc1ccccc1)C(=O)c1csnn1)NCCc1ccccc1	none
Cc1ccc(-c2ccnc(=S)[nH]2)cc1	m5-HT2A agonist 15 | OPRM1 ag inactive | HTR2A ag conf inactive
O=[N+]([O-])c1cc(Br)cc(/C=N/n2cnnc2)c1O	none
C=C1C(=O)O[C@H]2C1CC[C@@](C)(O)C13C=CC(C)(C21)C1(C3)C(=O)O[C@@H]2C3C(C)=CCC3[C@](C)(O)C[C@H](OC(C)=O)C21 (some centres not stated)	none
O=C(COc1ccc(Cl)cc1)NCCS(=O)(=O)N1CCN(c2ccccc2F)CC1	m5-HT2A agonist 16 | OPRM1 ag inactive | HTR2A ag conf inactive
O=C(Cc1ccc(Cl)cc1)Nc1ccc(S(=O)(=O)N2CCOCC2)cc1	none
Cc1ccc(/C=N/NC(=O)CNC(=O)c2ccc(S(=O)(=O)N3CCCC3)cc2)o1	none
Nc1ccc2nc(-c3ccccc3)[nH]c2c1	m5-HT2A agonist 15.1 | OPRM1 ag inactive | HTR2A ag conf inactive
COc1ccc(NC(=O)CSc2nc3ccccc3nc2N2CCOCC2)c(OC)c1	m5-HT2A agonist 16 | OPRM1 ag inactive | HTR2A ag conf inactive
Cc1nonc1NC(=O)CSc1nnc(-c2ccoc2C)n1CC(C)C	none
O=S(=O)(c1ccc(OCC(O)CN2CCN(c3ccccc3)CC2)cc1)N1CCOCC1 (configuration not stated)	m5-HT2A agonist 18 | OPRM1 ag inactive | HTR2A ag conf 83
Cc1cccc(C(=O)Nc2ccc(S(=O)(=O)N3CCOCC3)cc2)c1[N+](=O)[O-]	none
Cc1nn(-c2ccccc2)c(C)c1C(=O)OC(C)C(=O)Nc1ccc(C(N)=O)cc1 (configuration not stated)	none
COc1cc(-c2c(-c3ccsc3)sc3ccccc23)cc(OC)c1OC	none
CCC1CCCCN1Cc1nc2c(c(=O)n(C)c(=O)n2C)n1CCC(C)C (configuration not stated)	m5-HT2A agonist 20 | OPRM1 ag inactive | HTR2A ag conf inactive
COc1cc2cc(C(c3nnnn3C3CCCC3)N3CCCCC3)c(=O)[nH]c2cc1OC (configuration not stated)	none
N#C/C(=C/C1=C(N2CCOCC2)C(=C/c2ccccc2)/CC1)C(=O)Nc1ccccc1F	none (no result: APJ antagonist, APJ agonist)
C[C@H](CO)N1C[C@H](C)[C@@H](CN(C)C(=O)Nc2ccc3c(c2)OCO3)Oc2ccc(NS(=O)(=O)c3ccccc3)cc2C1=O	m5-HT2A agonist 15.1 | OPRM1 ag inactive | HTR2A ag conf inactive
O=C(NCc1ccccc1Cl)NC(=O)c1ccccc1	none
Cc1cc(C)nc(SCC(=O)Nc2ccc(S(=O)(=O)Nc3ncccn3)cc2)n1	m5-HT2A agonist 19.1 | OPRM1 ag inactive | HTR2A ag conf inactive
COc1ccc(NC(=O)CSc2nnc(CNc3ccc(C)cc3)n2C)cc1	none
Cc1ccc(S(=O)(=O)NCN2C(=O)c3ccccc3C2=O)cc1	none (no result: CCR6 antag, APJ antagonist, APJ agonist)
CC(C)(C)OC(=O)CNC(=O)c1[nH]cnc1C(=O)NCC(=O)OCc1ccccc1	m5-HT2A agonist 14.7 | OPRM1 ag inactive | HTR2A ag conf inactive
CN1OC[C@@H]2CN(Cc3cc(Cl)cc(Cl)c3)[C@H](c3cccc(Oc4ccccc4)c3)C[C@@H]21	m5-HT2A agonist 14.8 (no result: APJ antagonist, APJ agonist) | OPRM1 ag inactive | HTR2A ag conf inactive
COCCC(=O)N1CCc2ccc(NC(=O)c3ccc(C(F)(F)F)cc3)cc2C1	m5-HT2A agonist 31.6 | OPRM1 ag 1.2 | HTR2A ag conf inactive
Cc1c(NC(=O)c2ccccc2NC(=O)COc2ccccc2)cccc1C(=O)O	m5-HT2A agonist 17.4 | OPRM1 ag inactive | HTR2A ag conf inactive
C#Cc1ccc([C@H]2C=C(C(=O)OCC=C)O[C@@H](OCCCCO)C2)cc1	none
COc1cccc(OCC(O)CN2CCN(c3ccccn3)CC2)c1 (configuration not stated)	m5-HT2A agonist 33 | OPRM1 ag inactive | HTR2A ag conf 84
O=C(COC(=O)C1(c2cccc(F)c2)CCCC1)NCc1ccc2c(c1)OCO2	none
CCOCCn1c(CN2CCN(CC)CC2)nc2c1c(=O)n(C)c(=O)n2C	m5-HT2A agonist 48 | OPRM1 ag inactive | HTR2A ag conf inactive
COc1ccc(-n2nnnc2C(c2cccs2)N2CCN(C/C=C/c3ccccc3)CC2)cc1 (configuration not stated)	none (no result: CCR6 antag, APJ antagonist, APJ agonist)
CN(CC(=O)NC1CCCCCC1)S(=O)(=O)c1ccc(Br)cc1	none
CC(=O)c1ccc(NC(=O)C(C)O/N=C(\N)c2ccccc2)cc1 (configuration not stated)	m5-HT2A agonist 15 | OPRM1 ag inactive | HTR2A ag conf inactive
Cc1ccc(SC[C@H](CC(C)C)N2CCN(CCc3ccccc3)CCC2=O)cc1	none
COC(=O)Cn1cnc2scc(-c3ccc(C)cc3)c2c1=O	none
Cc1ccc(-c2csc(NC(=O)c3cccc(C)c3)c2C(=O)O)cc1	m5-HT2A agonist 14.9 | OPRM1 ag inactive | HTR2A ag conf inactive
O=[N+]([O-])c1ccc(N=NNc2ccccc2)cc1	none
Cc1ccc(NC(=O)COc2ccc(S(=O)(=O)N3CCOCC3)cc2)cc1	m5-HT2A agonist 20.5 | OPRM1 ag inactive | HTR2A ag conf inactive
BrC(=C\c1ccccc1)/C=N/N1CCN(Cc2ccccc2)CC1	m5-HT2A agonist 20 | OPRM1 ag inactive | HTR2A ag conf inactive
O=C(CN1CCC(n2nnc3cc(C(F)(F)F)ccc32)CC1)NNC(=O)c1ccco1	none
CC(Sc1ccc(Cl)cc1)C(=O)N(C)CC(=O)Nc1ccc(N2CCOCC2)cc1 (configuration not stated)	m5-HT2A agonist 18.3 | OPRM1 ag inactive | HTR2A ag conf inactive
